The source made the active and inactive calls. The calls are words filed in the database; no cut-off is given here.
Tests used:
[1] = test system: K562; assay: Induction of apoptosis in Homo sapiens (human) K562 cells from 24 to 48 hr by annexinV/PI-staining based flow cytometric analysis; assay type: functional, cell-based
How it was run: (§1)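 Cells seeded at 2.5 × 10^5 cells/ml in RPMI-1640/10% FBS, treated 24 or 48 h, DMSO solvent controls. Rinsed twice in cold PBS and resuspended at 2 × 10^6 cells/ml in binding buffer. Labelled with annexin V-FITC and PI for 15 min at room temperature in the dark. Flow cytometry within 1 h; mean ± SD, n ≥ 4.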

[2] = test system: K562; assay: Induction of apoptosis in Homo sapiens (human) K562 cells at 10 to 20 uM by annexinV/PI-staining based flow cytometric analysis; assay type: functional, cell-based; details: TDE = time-dependent effect; how it was run: as §1
[3] = test system: K562; assay: Induction of cell cycle arrest in Homo sapiens (human) K562 cells assessed as cells accumulation of G1/S phase cells after 48 hr by PI-staining based flow cytometric analysis; assay type: functional
How it was run: (§2)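 Cells treated 48 h with DMSO solvent controls, washed in cold PBS and fixed in 70% ethanol at −20°C for at least 24 h. Stained 30 min in the dark at room temperature with 50 μg/ml PI and 100 μg/ml RNase in PBS/0.1% Triton X-100. DNA content measured by flow cytometry and phase percentages modelled; mean ± SD, n ≥ 4.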

[4] = test system: K562; assay: Induction of apoptosis in Homo sapiens (human) K562 cells assessed as mitochondrial membrane depolarization at 10 uM after 48 hr by JC-1 staining based flow cytometric analysis (reference value: 6.1 +/- 0.9%); assay type: functional
[5] = test system: HL-60; assay: Induction of apoptosis in Homo sapiens (human) HL60 cells at 5 to 8 uM by annexinV/PI-staining based flow cytometric analysis; assay type: functional, cell-based; details: TDE = time-dependent effect; how it was run: as §1
[6] = test system: K562; assay: Induction of cell cycle arrest in Homo sapiens (human) K562 cells assessed as decrease in G2/M phase cells after 48 hr by PI-staining based flow cytometric analysis; assay type: functional; how it was run: as §2
[7] = test system: K562; assay: Induction of cell cycle arrest in Homo sapiens (human) K562 cells assessed as accumulation of G1 phase cells after 48 hr by PI-staining based flow cytometric analysis; assay type: functional; how it was run: as §2
[8] = test system: HL-60; assay: Induction of apoptosis in Homo sapiens (human) HL60 cells from 24 to 48 hr by annexinV/PI-staining based flow cytometric analysis; assay type: functional, cell-based; how it was run: as §1
[9] = test system: HL-60; assay: Induction of apoptosis in Homo sapiens (human) HL60 cells assessed as mitochondrial membrane depolarization at 5 uM after 48 hr by JC-1 staining based flow cytometric analysis (reference value: 7.7 +/- 2.4%); assay type: functional
[10] = test system: HL-60; assay: Induction of cell cycle arrest in Homo sapiens (human) HL60 cells assessed as accumulation of G1 phase cells after 48 hr by PI-staining based flow cytometric analysis; assay type: functional; how it was run: as §2
[11] = test system: HL-60; assay: Induction of cell cycle arrest in Homo sapiens (human) HL60 cells assessed as cells accumulation of G1/S phase cells after 48 hr by PI-staining based flow cytometric analysis; assay type: functional; how it was run: as §2
[12] = test system: HL-60; assay: Induction of cell cycle arrest in Homo sapiens (human) HL60 cells assessed as decrease in G2/M phase cells after 48 hr by PI-staining based flow cytometric analysis; assay type: functional; how it was run: as §2
[13] = test system: K562; assay: Induction of cell cycle arrest in Homo sapiens (human) K562 cells assessed as G2/M phase cells at 10 uM after 48 hr by PI-staining based flow cytometric analysis (reference value: 19.1 +/- 3.9%); assay type: functional; how it was run: as §2
[14] = test system: K562; assay: Induction of cell cycle arrest in Homo sapiens (human) K562 cells assessed as G1 phase cells at 10 uM after 48 hr by PI-staining based flow cytometric analysis (reference value: 37.6 +/- 3.2 %); assay type: functional; how it was run: as §2
[15] = test system: K562; assay: Induction of cell cycle arrest in Homo sapiens (human) K562 cells assessed as S phase cells at 20 uM after 48 hr by PI-staining based flow cytometric analysis (reference value: 43.3 +/- 3.4%); assay type: functional; how it was run: as §2
[16] = test system: HL-60; assay: Induction of apoptosis in Homo sapiens (human) HL60 cells assessed as apoptotic nuclei at 8 uM after 48 hr by DAPI/sulforhodamine 101-stainihng based fluorescence micrscopic analysis; assay type: functional, cell-based
How it was run: (§3)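 Exponentially growing cells seeded at 2.5 × 10^5 cells/ml, exposed 48 h, DMSO solvent controls. Washed in cold PBS and fixed in 70% ethanol at −20°C for at least 24 h. Stained with 1.0 μg/ml DAPI plus 20 μg/ml sulforhodamine 101. Nuclear morphology scored by fluorescence microscopy.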

[17] = test system: HL-60; assay: Induction of apoptosis in Homo sapiens (human) HL60 cells assessed as PARP cleavage at 8 uM after 48 hr by FITC conjugated antiPARP-staining based flow cytometric analysis; assay type: functional, cell-based
How it was run: (§4)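 Cells in RPMI-1640 with 10% heat-inactivated FBS, seeded at 2.5 × 10^5 cells/ml and treated from DMSO solution. Controls got the same solvent volume. Harvested 48 h post-treatment and washed twice in PBS. Stained with FITC anti-PARP antibody specific for the 85 kDa cleaved fragment. Flow cytometry reported fluorescence intensity, with negative (M1) and positive (M2) gates.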

[18] = test system: HL-60; assay: Induction of apoptosis in Homo sapiens (human) HL60 cells assessed as concentrated chromatin at 8 uM after 48 hr by DAPI/sulforhodamine 101-stainihng based fluorescence micrscopic analysis; assay type: functional, cell-based; how it was run: as §3
[19] = test system: K562; assay: Induction of cell cycle arrest in Homo sapiens (human) K562 cells assessed as S phase cells at 10 uM after 48 hr by PI-staining based flow cytometric analysis (reference value: 43.3 +/- 3.4%); assay type: functional; how it was run: as §2
[20] = test system: K562; assay: Induction of cell cycle arrest in Homo sapiens (human) K562 cells assessed as G1 phase cells at 20 uM after 48 hr by PI-staining based flow cytometric analysis (reference value: 37.6 +/- 3.2 %); assay type: functional; how it was run: as §2
[21] = test system: K562; assay: Induction of cell cycle arrest in Homo sapiens (human) K562 cells assessed as G2/M phase cells at 20 uM after 48 hr by PI-staining based flow cytometric analysis (reference value: 19.1 +/- 3.9%); assay type: functional; how it was run: as §2
[22] = test system: K562; assay: Induction of apoptosis in Homo sapiens (human) K562 cells assessed as PARP cleavage at 10 uM after 48 hr by FITC conjugated antiPARP-staining based flow cytometric analysis; assay type: functional, cell-based; how it was run: as §4

For Br.C=CCNC(=N)SCc1c(Br)c(Br)c(Br)c(Br)c1Br, the Activity [1] was “Dose-dependent effect”, the Activity [2] was “tde” and the Activity [3] was “Dose-dependent effect”. The Activity [4] was 60%, the Activity [5] was “tde” and the Activity [6] was “Dose-dependent effect”. For the same molecule, the Activity [7] was “Dose-dependent effect”, the Activity [8] was “Dose-dependent effect” and the Activity [9] was 12.8%. The Activity [10] was “Dose-dependent effect”, the Activity [11] was “Dose-dependent effect” and the Activity [12] was “Dose-dependent effect”.

For Br.C/N=C(/NC)SCc1c(Br)c(Br)c(Br)c(Br)c1Br, the Activity [1] was “Dose-dependent effect”, the Activity [2] was “tde” and the Activity [3] was “Dose-dependent effect”. It also gave an Activity [13] of 9%, an Activity [14] of 55.5% and an Activity [4] of 77.7%. The Activity [5] was “tde”, the Activity [6] was “Dose-dependent effect” and the Activity [7] was “Dose-dependent effect”. For the same molecule, the Activity [15] was 42.5%, the Activity [8] was “Dose-dependent effect” and the Activity [9] was 93.1%. For the same molecule, the Activity [16] was “Active”, the Activity [17] was “Active” and the Activity [18] was “Active”. For the same molecule, the Activity [10] was “Dose-dependent effect”, the Activity [11] was “Dose-dependent effect” and the Activity [19] was 35.5%. For the same molecule, the Activity [20] was 55%, the Activity [12] was “Dose-dependent effect” and the Activity [21] was 2.5%.

In the case of Br.N=C(N)SCc1c(Br)c(Br)c(Br)c(Br)c1Br, the Activity [1] is reported as “Dose-dependent effect”, the Activity [2] is reported as “tde” and the Activity [3] is reported as “Dose-dependent effect”. The Activity [4] was 63.8%, the Activity [5] was “tde” and the Activity [6] was “Dose-dependent effect”. For the same molecule, the Activity [7] was “Dose-dependent effect”, the Activity [8] was “Dose-dependent effect” and the Activity [9] was 21.9%. The Activity [10] was “Dose-dependent effect”, the Activity [11] was “Dose-dependent effect” and the Activity [12] was “Dose-dependent effect”.

With Br.CCNC(=N)SCc1c(Br)c(Br)c(Br)c(Br)c1Br the Activity [1] was “Dose-dependent effect”, the Activity [2] was “tde” and the Activity [3] was “Dose-dependent effect”. The Activity [4] was 62.2%, the Activity [5] was “tde” and the Activity [6] was “Dose-dependent effect”. For the same molecule, the Activity [7] was “Dose-dependent effect”, the Activity [8] was “Dose-dependent effect” and the Activity [9] was 30.1%. The Activity [10] was “Dose-dependent effect”, the Activity [11] was “Dose-dependent effect” and the Activity [12] was “Dose-dependent effect”.

Br.CNC(=N)SCc1c(Br)c(Br)c(Br)c(Br)c1Br was tested, and the Activity [1] was “Dose-dependent effect”, the Activity [2] was “tde” and the Activity [3] was “Dose-dependent effect”. For the same molecule, the Activity [4] was 81.8%, the Activity [5] was “tde” and the Activity [6] was “Dose-dependent effect”. The Activity [7] was “Dose-dependent effect”, the Activity [8] was “Dose-dependent effect” and the Activity [9] was 24.4%. The Activity [22] was “Active”, the Activity [10] was “Dose-dependent effect” and the Activity [11] was “Dose-dependent effect”. For the same molecule, the Activity [12] was “Dose-dependent effect”.

Source: ChEMBL document CHEMBL3045648, “Proapoptotic effects of novel pentabromobenzylisothioureas in human leukemia cell lines” (2012)
